From ChEMBL document CHEMBL1142995, “Probing the pharmacophore of ginkgolides as glycine receptor antagonists” (J Med Chem, 2007)

Experiments:
Type in all cases: cell-based
[1] = biological target: T1, Glycine receptor subunit alpha-1 (Homo sapiens, UniProt P23415); assay: Activity at human alpha-1GlyR expressed in HEK293 cells by FMP assay
T1 sequence (P23415 whole entry): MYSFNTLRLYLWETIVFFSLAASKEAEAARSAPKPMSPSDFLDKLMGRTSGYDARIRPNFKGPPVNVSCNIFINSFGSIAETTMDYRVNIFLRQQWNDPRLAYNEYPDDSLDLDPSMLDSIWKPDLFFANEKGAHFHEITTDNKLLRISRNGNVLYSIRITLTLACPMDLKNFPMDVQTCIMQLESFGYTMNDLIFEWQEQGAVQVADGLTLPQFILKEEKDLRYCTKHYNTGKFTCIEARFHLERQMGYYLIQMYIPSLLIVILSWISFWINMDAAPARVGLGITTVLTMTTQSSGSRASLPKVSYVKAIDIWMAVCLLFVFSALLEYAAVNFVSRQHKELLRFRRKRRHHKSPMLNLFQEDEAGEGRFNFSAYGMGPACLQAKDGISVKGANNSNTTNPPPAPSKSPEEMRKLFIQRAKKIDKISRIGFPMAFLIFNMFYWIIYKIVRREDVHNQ
Summary of the method: (§1)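 Stable HEK293 lines (α1: G418; α1β: G418 + hygromycin B; α2: hygromycin B) plated on poly-D-lysine 16-24 h. Loaded with FMP dye in HBSS/20 mM HEPES pH 7.4, antagonist present, 30 min at 37 °C. Fluorescence ex 530/em 560 nm read up to 1 min after glycine: 200 µM (α1, α1β) or 500 µM (α2). Duplicates, ≥3 experiments; IC50 from maximal responses.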

[2] = biological target: T1, Glycine receptor subunit alpha-1; assay: Activity at human alpha-1-beta-GlyR expressed in HEK293 cells by FMP assay; summary of the method: as §1
[3] = biological target: T2, Glycine receptor subunit alpha-2 (Homo sapiens, UniProt P23416); assay: Activity at human alpha-2GlyR expressed in HEK293 cells by FMP assay; summary of the method: as §1
T2 sequence (P23416 whole entry): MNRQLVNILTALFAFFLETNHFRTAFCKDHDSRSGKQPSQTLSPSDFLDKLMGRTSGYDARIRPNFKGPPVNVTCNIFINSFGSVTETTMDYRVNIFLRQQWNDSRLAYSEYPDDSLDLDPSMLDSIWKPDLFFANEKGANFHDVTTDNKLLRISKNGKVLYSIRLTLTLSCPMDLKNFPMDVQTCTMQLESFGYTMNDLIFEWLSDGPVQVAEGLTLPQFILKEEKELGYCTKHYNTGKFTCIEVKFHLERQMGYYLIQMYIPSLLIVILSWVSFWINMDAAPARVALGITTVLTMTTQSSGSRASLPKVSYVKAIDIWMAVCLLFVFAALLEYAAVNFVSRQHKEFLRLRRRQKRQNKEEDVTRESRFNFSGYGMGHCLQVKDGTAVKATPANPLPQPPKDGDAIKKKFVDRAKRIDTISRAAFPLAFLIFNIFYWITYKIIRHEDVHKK

[4] = biological target: T1, Glycine receptor subunit alpha-1; assay: Activity at human alpha-1GlyR expressed in HEK293 cells assessed as inhibition of 300 uM glycine-induced current by whole-cell patch clamp experiment

| SMILES | IC50 [1] [µM] | IC50 [2] [µM] | IC50 [3] [µM] | IC50 [4] [µM] |
| --- | --- | --- | --- | --- |
| CCN[C@@H]1C2OC(=O)[C@]34OC5OC(=O)[C@H](O)C5([C@@H]1C(C)(C)C)[C@@]23[C@@H](O)[C@@H]1OC(=O)[C@@H](C)[C@@]14O (stereo partly drawn) | > 100 | > 100 | > 100 | – |
| COC(=O)/C(C)=C1\CC[C@@]23C4C[C@@H](C(C)(C)C)C25C(OC(=O)[C@@H]5O)O[C@]13C(=O)O4 (stereo partly drawn) | > 100 | > 100 | > 100 | – |
| C[C@@H]1C(=O)O[C@@H]2[C@H]1[C@@]13OC4OC(=O)[C@H](O)C45[C@H](C(C)(C)C)[C@@H](O)C(OC1=O)[C@]53[C@H]2O (stereo partly drawn) [GINKGOLIDE M] | 0.78 | 0.56 | 1.3 | 0.65 |
| C[C@@H]1C(=O)O[C@H]2C[C@@]34C5C[C@@H](C(C)(C)C)C3C(=O)O[C@]4(C(=O)O5)[C@]21O (stereo partly drawn) | > 100 | > 100 | > 100 | – |
| CN[C@@H]1C2OC(=O)[C@]34OC5OC(=O)[C@H](O)C5([C@@H]1C(C)(C)C)[C@@]23[C@@H](O)[C@@H]1OC(=O)[C@@H](C)[C@@]14O (stereo partly drawn) | > 100 | > 100 | > 100 | – |
| C[C@@H]1C(=O)O[C@H]2C[C@@]34O[C@@H]5OC(=O)[C@H](O)[C@@]56[C@H](C(C)(C)C)[C@H](O)C(OC3=O)[C@]64[C@]21O (stereo partly drawn) [GINKGOLIDE J] | 7.1 | 4.2 | 12 | 6.4 |
| C[C@@H]1CO[C@H]2C[C@@]34C5C[C@@H](C(C)(C)C)C36C(OC[C@@H]6O)O[C@]4(CO5)[C@@]12O (stereo partly drawn) | > 100 | > 100 | > 100 | – |
| CC(C)(C)[C@@H]1CC2OC(=O)C34OC5OC(=O)[C@H](O)C51[C@@]23CC1OC(=O)[C@](C)(O)[C@@]14O (stereo partly drawn) | > 100 | > 100 | > 100 | – |
| COC(=O)[C@H](OC)C12C(OC)O[C@@]34C(=O)OC(C[C@H]1C(C)(C)C)[C@]23C[C@@H]1OC(=O)[C@@H](C)[C@@]14O (stereo partly drawn) | > 100 | > 100 | > 100 | – |
| COC1C[C@@]23C4C[C@@H](C(C)(C)C)C25C(OC(=O)[C@@H]5OC)O[C@@]3(C(=O)O1)C(=O)O4 (stereo partly drawn) | > 100 | > 100 | > 100 | – |
| CC(=O)O[C@H]1C(=O)OC2O[C@@]34C(=O)OC5C[C@@H](C(C)(C)C)C21[C@@]53C[C@@H]1OC(=O)[C@@H](C)[C@@]14O (stereo partly drawn) [10-ACETOXY-GINKGOLIDE B] | > 100 | > 100 | > 100 | – |
| C[C@@H]1C(=O)O[C@H]2[C@H](O)[C@]34C5OC(=O)[C@@]3(OC3OC(=O)[C@H](O)C34[C@H](C(C)(C)C)[C@@H]5O)[C@@]12O (stereo partly drawn) | > 100 | > 100 | > 100 | – |
| CO[C@H]1C(=O)O[C@H]2O[C@@]34OC(=O)[C@@H]5[C@H](O)[C@@H](C(C)(C)C)[C@@]21[C@@]53[C@@H](O)[C@@H]1OC(=O)[C@@H](C)[C@@]14O | 9.8 | 5.2 | 7.8 | – |
| C[C@@H]1C(=O)O[C@H]2[C@H](O)[C@]34[C@@H]5C(=O)O[C@@]3(O[C@@H]3OC(=O)[C@H](O)[C@@]34[C@H](C(C)(C)C)[C@@H]5N=[N+]=[N-])[C@@]12O | 17 | 7.4 | 29 | – |
| CC(=O)O[C@H]1C(=O)OC2O[C@@]34C(=O)OC5C[C@@H](C(C)(C)C)C21[C@@]53C[C@@H]1OC(=O)[C@H](C)[C@@H]14 (stereo partly drawn) | > 100 | > 100 | > 100 | – |
| COC1C[C@]23C4C[C@@H](C(C)(C)C)C25C(OC(=O)[C@@H]5OC(C)=O)O[C@@]3(C(=O)O1)C(=O)O4 (stereo partly drawn) | > 100 | > 100 | > 100 | – |
| C[C@@H]1C(=O)O[C@H]2[C@H](O)[C@@]34C5OC(=O)[C@@]3(OC3OC(=O)[C@H](O)C34[C@H](C(C)(C)C)[C@H]5OS(=O)(=O)C(F)(F)F)[C@@]12O (stereo partly drawn) | > 100 | > 100 | > 100 | – |

| SMILES | IC50 [1] [µM] | IC50 [2] [µM] | IC50 [3] [µM] | IC50 [4] [µM] |
| --- | --- | --- | --- | --- |
| C[C@@H]1CO[C@H]2C[C@@]34C5C[C@@H](C(C)(C)C)C36C(OC[C@@H]6O)O[C@]4(C(=O)O5)[C@@]12O (stereo partly drawn) | > 100 | > 100 | > 100 | – |
| COC(=O)C(C)[C@H]1CC[C@@]23C4C[C@@H](C(C)(C)C)C25C(OC(=O)[C@@H]5O)O[C@]13C(=O)O4 (stereo partly drawn) | > 100 | > 100 | > 100 | – |
| C[C@@H]1C(=O)O[C@H]2[C@H](O)[C@]34[C@@H]5C(=O)O[C@@]3(O[C@@H]3OC(=O)[C@H](O)[C@@]34[C@H](C(C)(C)C)[C@@H]5F)[C@@]12O | 7.3 | 3.2 | 4.6 | – |
| C[C@@H]1C(=O)O[C@H]2[C@H](O)[C@]34[C@@H]5C(=O)O[C@@]3(O[C@@H]3OC(=O)[C@H](O)[C@@]34[C@H](C(C)(C)C)[C@@H]5Cl)[C@@]12O | 7.6 | 3.2 | 13 | – |
| C[C@@H]1C(=O)O[C@H]2[C@H](O)[C@@]34[C@H]5C[C@@H](C(C)(C)C)[C@]36[C@@H](OC(=O)[C@@H]6O)O[C@@]4(C(=O)O5)[C@@]12O [GINKOLIDE B] | 2.9 | 2.1 | 3.7 | 1.7 |
| C[C@@H]1C(=O)O[C@H]2[C@H](O)[C@]34C5OC(=O)[C@@]3(OC3OC(=O)[C@H](O)C34[C@H](C(C)(C)C)C5=O)[C@@]12O (stereo partly drawn) | > 100 | > 100 | > 100 | – |
| C[C@@H]1CO[C@@H]2C[C@@]34C5C[C@@H](C(C)(C)C)C36C(OC(=O)[C@@H]6O)O[C@]4(C(=O)O5)[C@@]12O (stereo partly drawn) | > 100 | > 100 | > 100 | – |
| C[C@@H]1C(=O)O[C@H]2C[C@@]34[C@H]5C[C@@H](C(C)(C)C)[C@]36[C@@H](OC(=O)[C@@H]6O)O[C@@]4(C(=O)O5)[C@]21O [GINKGOLIDE A] | 1.9 | 0.69 | 2.1 | 3.8 |
| C[C@@H]1C(=O)O[C@H]2C[C@]34C5OC(=O)[C@]3(OC(O)C4[C@H](C(C)(C)C)[C@H]5O)[C@]21O (stereo partly drawn) | > 100 | > 100 | > 100 | – |
| CC(=O)O[C@@H]1C2OC(=O)[C@]34OC5OC(=O)[C@H](O)C5([C@@H]1C(C)(C)C)[C@@]23[C@@H](O)[C@@H]1OC(=O)[C@@H](C)[C@@]14O (stereo partly drawn) | > 100 | > 100 | > 100 | – |
| CC1=C2C(=C[C@]34C5OC(=O)[C@@]23OC2OC(=O)[C@H](O)C24[C@H](C(C)(C)C)[C@H]5O)OC1=O (stereo partly drawn) | > 100 | > 100 | > 100 | – |
| C[C@@H]1C(=O)O[C@H]2[C@H](O)[C@]34C5OC(=O)[C@@]3(OC3OC(=O)[C@H](O)C34[C@H](C(C)(C)C)[C@@H]5OC(=O)Cc3ccccc3)[C@@]12O (stereo partly drawn) | > 100 | > 100 | > 100 | – |
| C[C@@H]1C(=O)O[C@H]2C[C@@]34C5C[C@@H](C(C)(C)C)C36C(=O)C(=O)OC6O[C@]4(C(=O)O5)[C@]21O (stereo partly drawn) | > 100 | > 100 | > 100 | – |
| C[C@@H]1C(=O)OC2[C@@H]3OCO[C@H]4C(=O)OC5OC6(C(=O)OC7C[C@@H](C(C)(C)C)C54[C@]736)[C@]21O (stereo partly drawn) | 12 | 8.9 | 12 | – |
| COCO[C@H]1C(=O)O[C@H]2O[C@@]34OC(=O)[C@@H]5C[C@@H](C(C)(C)C)[C@@]21[C@]53C[C@@H]1OC(=O)[C@@H](C)[C@@]14O [10-METHOXYMETHYLOXY-GINKGOLIDE A] | > 100 | > 100 | > 100 | – |
| CC1=C2[C@H](C[C@]34[C@H]5C[C@@H](C(C)(C)C)[C@]36[C@@H](OC(=O)[C@@H]6O)O[C@]24OC5=O)OC1=O [3,14-DIDEHYDROGINKGOLIDE A] | 6.2 | 3.1 | 9.5 | – |
